Data as given in ChEMBL document CHEMBL1641566, “N-(Pyridin-3-yl)benzamides as selective inhibitors of human aldosterone synthase (CYP11B2)” (Bioorg Med Chem Lett, 2011).
pIC50: −log10 of the molar value.

Key:
[1] = organism: Homo sapiens; experiment: Selectivity ratio of IC50 for human steroid-11beta-hydroxylase to IC50 for human aldosterone synthase
[2] = target: T1, Cytochrome P450 11B2, mitochondrial (Homo sapiens, UniProt P19099); experiment: Inhibition of human aldosterone synthase expressed in chinese hamster V79 cells using 11-deoxycorticosterone as substrate; format: cell-based
T1 sequence (P19099 whole entry): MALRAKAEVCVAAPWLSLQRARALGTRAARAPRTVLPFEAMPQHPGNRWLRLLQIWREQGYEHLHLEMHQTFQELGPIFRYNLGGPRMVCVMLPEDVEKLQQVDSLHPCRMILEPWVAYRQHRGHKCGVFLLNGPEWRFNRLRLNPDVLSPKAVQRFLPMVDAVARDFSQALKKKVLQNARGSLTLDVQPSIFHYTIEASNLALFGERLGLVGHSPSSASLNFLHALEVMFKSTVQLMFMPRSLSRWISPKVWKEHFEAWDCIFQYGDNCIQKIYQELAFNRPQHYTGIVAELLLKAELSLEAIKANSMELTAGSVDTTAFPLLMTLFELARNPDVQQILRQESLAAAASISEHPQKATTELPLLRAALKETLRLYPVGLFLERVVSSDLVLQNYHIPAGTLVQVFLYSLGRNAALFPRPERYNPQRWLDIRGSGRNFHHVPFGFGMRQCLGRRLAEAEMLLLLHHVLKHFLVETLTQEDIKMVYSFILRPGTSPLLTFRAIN

[3] = target: T2, CYP17 (steroid 17-alpha-hydroxylase/17,20 lyase) (Homo sapiens, UniProt P05093); experiment: Inhibition of human CYP17 expressed in Escherichia coli at 2000 nM using progesterone as substrate; conditions: probe progesterone
T2 sequence (P05093 whole entry): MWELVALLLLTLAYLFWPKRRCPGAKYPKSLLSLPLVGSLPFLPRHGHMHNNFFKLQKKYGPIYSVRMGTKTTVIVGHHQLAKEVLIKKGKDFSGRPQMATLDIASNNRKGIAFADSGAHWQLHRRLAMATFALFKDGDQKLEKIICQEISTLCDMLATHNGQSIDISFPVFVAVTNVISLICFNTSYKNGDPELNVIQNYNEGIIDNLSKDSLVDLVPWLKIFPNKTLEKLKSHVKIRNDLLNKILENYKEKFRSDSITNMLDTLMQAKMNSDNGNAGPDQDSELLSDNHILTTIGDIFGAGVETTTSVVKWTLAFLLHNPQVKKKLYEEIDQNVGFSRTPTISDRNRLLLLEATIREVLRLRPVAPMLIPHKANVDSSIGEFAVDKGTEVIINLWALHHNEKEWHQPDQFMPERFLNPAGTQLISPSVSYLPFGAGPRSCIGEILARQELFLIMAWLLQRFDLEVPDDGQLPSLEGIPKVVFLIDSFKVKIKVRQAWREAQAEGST
In short: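 50,000 g sediment of homogenate from E. coli recombinantly expressing human CYP17; substrate progesterone at 25 µM; inhibitor tested at 2.0 µM.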

[4] = target: T3, Cytochrome P450 11B1, mitochondrial (Homo sapiens, UniProt P15538); experiment: Inhibition of human steroid-11beta-hydroxylase expressed in chinese hamster V79 cells using 11-deoxycorticosterone as substrate; format: cell-based
T3 sequence (P15538 whole entry): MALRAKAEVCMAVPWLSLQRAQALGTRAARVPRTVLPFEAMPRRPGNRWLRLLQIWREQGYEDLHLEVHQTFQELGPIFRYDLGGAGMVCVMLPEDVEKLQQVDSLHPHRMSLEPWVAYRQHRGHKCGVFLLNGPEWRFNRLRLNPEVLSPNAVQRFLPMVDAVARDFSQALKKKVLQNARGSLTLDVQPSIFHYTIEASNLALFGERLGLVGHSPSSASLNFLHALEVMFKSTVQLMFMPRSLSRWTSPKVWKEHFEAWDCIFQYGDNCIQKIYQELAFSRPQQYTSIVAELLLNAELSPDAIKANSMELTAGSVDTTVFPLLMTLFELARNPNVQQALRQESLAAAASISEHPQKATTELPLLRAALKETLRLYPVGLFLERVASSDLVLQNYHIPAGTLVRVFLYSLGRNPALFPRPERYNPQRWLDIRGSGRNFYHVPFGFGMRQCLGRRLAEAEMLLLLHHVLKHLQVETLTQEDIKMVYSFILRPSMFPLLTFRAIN

[5] = target: T1, Cytochrome P450 11B2, mitochondrial; experiment: Inhibition of human aldosterone synthase expressed in chinese hamster V79 cells at 500 nM using 11-deoxycorticosterone as substrate; conditions: read-out: INH
[6] = target: T4, CYP19 (aromatase) (Homo sapiens, UniProt P11511); experiment: Inhibition of human placental CYP19 at 500 nM using androstenedione as substrate; conditions: human placental CYP19, probe androstenedione
T4 sequence (P11511 whole entry): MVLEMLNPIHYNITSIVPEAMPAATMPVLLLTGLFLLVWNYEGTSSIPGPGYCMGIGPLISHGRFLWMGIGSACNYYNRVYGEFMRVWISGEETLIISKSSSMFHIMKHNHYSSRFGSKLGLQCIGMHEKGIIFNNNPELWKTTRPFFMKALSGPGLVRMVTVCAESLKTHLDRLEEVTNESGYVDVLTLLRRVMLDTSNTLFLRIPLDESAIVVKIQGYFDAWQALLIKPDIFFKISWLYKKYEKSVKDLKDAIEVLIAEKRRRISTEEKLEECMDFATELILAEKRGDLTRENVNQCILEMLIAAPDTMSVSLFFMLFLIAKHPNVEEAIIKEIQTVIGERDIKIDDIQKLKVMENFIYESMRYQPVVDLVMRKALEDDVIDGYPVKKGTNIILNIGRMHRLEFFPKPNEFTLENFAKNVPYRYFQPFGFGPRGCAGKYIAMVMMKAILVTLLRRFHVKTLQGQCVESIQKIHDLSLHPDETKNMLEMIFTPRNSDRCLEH
In short: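 Human placental CYP19 as enzyme source; substrate androstenedione at 500 nM.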

[7] = target: T5, CYP11B1 (steroid-11beta-hydroxylase) (Homo sapiens, UniProt P15538); experiment: Inhibition of human steroid-11beta-hydroxylase expressed in chinese hamster V79 cells at 500 nM using 11-deoxycorticosterone as substrate
T5 sequence (P15538 whole entry): T3 sequence (P15538 whole entry)

Work on `O=C(Nc1cccnc1)c1ccc(Cl)cc1` yielded a Ratio IC50 [1] of 157, a pIC50 [2] of 7.19 and an inhibition at 2 µM [3] of 1.3%. For the same compound, the pIC50 [4] was 4.99, the inhibition at 0.5 µM [5] was 88% and the inhibition at 0.5 µM [6] was 0%. It also gave an inhibition at 0.5 µM ([7]; probe 11-deoxycorticosterone) of 5%.

`CC(C)(C(=O)c1cccnc1)c1cccnc1` [METYRAPONE] was tested, and the inhibition at 2 µM [3] was 0%, the inhibition at 0.5 µM [5] was 79% and the inhibition at 0.5 µM [6] was 0%. It also gave an inhibition at 0.5 µM ([7]; probe 11-deoxycorticosterone) of 94%.

For `O=C(Nc1cccnc1)c1ccc(F)cc1`, the Ratio IC50 [1] was 174, the pIC50 [2] was 7.09 and the inhibition at 2 µM [3] was 0.3%. For the same compound, the pIC50 [4] was 4.84, the inhibition at 0.5 µM [5] was 86% and the inhibition at 0.5 µM [6] was 1.1%. For the same compound, the inhibition at 0.5 µM ([7]; probe 11-deoxycorticosterone) was 7%.

In the case of `O=C(Nc1cccnc1)c1cc(F)c(F)cc1F`, the Ratio IC50 [1] was 97, the pIC50 [2] was 6.78 and the inhibition at 2 µM [3] was 0.6%. It also gave a pIC50 [4] of 4.79, an inhibition at 0.5 µM [5] of 70% and an inhibition at 0.5 µM [6] of 0%. The inhibition at 0.5 µM ([7]; probe 11-deoxycorticosterone) was 2%.

`O=C(Nc1cccnc1)c1ccncc1` gave an inhibition at 0.5 µM [5] of 39% and an inhibition at 0.5 µM ([7]; probe 11-deoxycorticosterone) of 4%.

Compound `O=C(Nc1cccnc1)c1ccccc1` has an inhibition at 0.5 µM [5] of 30% and an inhibition at 0.5 µM ([7]; probe 11-deoxycorticosterone) of 2%.

In the case of `O=C(Nc1cccnc1)c1ccc(Br)cc1`, the Ratio IC50 [1] was 161, the pIC50 [2] was 6.98 and the inhibition at 2 µM [3] was 4.3%. For the same compound, the pIC50 [4] was 4.78, the inhibition at 0.5 µM [5] was 64% and the inhibition at 0.5 µM [6] was 0.1%. The inhibition at 0.5 µM ([7]; v79) was 0%.

Compound `O=C1CCc2cc(-c3cncc4ccccc34)ccc2N1` has an inhibition at 0.5 µM ([7]; probe 11-deoxycorticosterone) of 91%.

With `Cc1ccc(C(=O)Nc2cccnc2)cc1` the inhibition at 0.5 µM [5] was 25% and the inhibition at 0.5 µM ([7]; probe 11-deoxycorticosterone) was 0%.

With `O=C(Nc1cccnc1)c1cccnc1` the inhibition at 0.5 µM [5] was 8% and the inhibition at 0.5 µM ([7]; probe 11-deoxycorticosterone) was 3%.

Compound `O=C(Nc1cccnc1)c1ccc(-c2ccccc2)cc1` has an inhibition at 0.5 µM [5] of 6% and an inhibition at 0.5 µM ([7]; probe 11-deoxycorticosterone) of 0%.

`O=C(Nc1cccnc1)c1ccc([N+](=O)[O-])cc1` gave a Ratio IC50 [1] of 171, a pIC50 [2] of 6.84 and an inhibition at 2 µM [3] of 1%. The pIC50 [4] was 4.61, the inhibition at 0.5 µM [5] was 64% and the inhibition at 0.5 µM [6] was 0%. The inhibition at 0.5 µM ([7]; probe 11-deoxycorticosterone) was 0%.

For `O=C(Nc1cccnc1)c1cccc(Cl)c1Cl`, the inhibition at 0.5 µM [5] was 51% and the inhibition at 0.5 µM ([7]; probe 11-deoxycorticosterone) was 4%.

`COc1ccc(C(=O)Nc2cccnc2)cc1` showed an inhibition at 0.5 µM [5] of 19% and an inhibition at 0.5 µM ([7]; probe 11-deoxycorticosterone) of 0%.

For `O=C(Nc1cccnc1)c1ccccc1F`, the inhibition at 0.5 µM [5] was 34% and the inhibition at 0.5 µM ([7]; probe 11-deoxycorticosterone) was 1%.

`O=C(Nc1cccnc1)c1cncc(Br)c1` was tested, and the inhibition at 0.5 µM [5] was 29% and the inhibition at 0.5 µM ([7]; probe 11-deoxycorticosterone) was 0.4%.

With `O=C(Nc1cccnc1)c1ccc(OC(F)(F)F)cc1` the inhibition at 0.5 µM [5] was 3% and the inhibition at 0.5 µM ([7]; probe 11-deoxycorticosterone) was 3%.

With `N#Cc1ccc(C(=O)Nc2cccnc2)cc1` the Ratio IC50 [1] was 96, the pIC50 [2] was 7.11 and the inhibition at 2 µM [3] was 0.2%. It also gave a pIC50 [4] of 5.12, an inhibition at 0.5 µM [5] of 81% and an inhibition at 0.5 µM [6] of 0.2%. For the same compound, the inhibition at 0.5 µM ([7]; v79) was 9%.

Work on `O=C(Nc1cccnc1)c1ccc(F)c(F)c1` yielded a Ratio IC50 [1] of 111, a pIC50 [2] of 7.27 and an inhibition at 2 µM [3] of 1%. It also gave a pIC50 [4] of 5.23, an inhibition at 0.5 µM [5] of 83% and an inhibition at 0.5 µM [6] of 0.5%. The inhibition at 0.5 µM ([7]; probe 11-deoxycorticosterone) was 6%.

For `O=C(Nc1cccnc1)c1cccc(Cl)c1`, the inhibition at 0.5 µM [5] was 26% and the inhibition at 0.5 µM ([7]; probe 11-deoxycorticosterone) was 0%.

`COc1ccc(C(=O)Nc2cccnc2)cc1OC` showed an inhibition at 0.5 µM [5] of 2% and an inhibition at 0.5 µM ([7]; probe 11-deoxycorticosterone) of 0.1%.

`O=C(Nc1cccnc1)c1ccc(C(F)(F)F)cc1` gave an inhibition at 0.5 µM [5] of 1% and an inhibition at 0.5 µM ([7]; probe 11-deoxycorticosterone) of 1%.
